Activity calls are given as the source filed them. The calls are words filed in the database; no cut-off is given here.
Experiments:
[1] = biological target: T1, Adenosine receptor A3 (Homo sapiens) (UniProt P0DMS8); experiment: Displacement of [3H]MRE-3008F20 from human adenosine A3 receptor expressed in CHO cells at 10 uM; format: cell-based
T1 sequence (whole entry): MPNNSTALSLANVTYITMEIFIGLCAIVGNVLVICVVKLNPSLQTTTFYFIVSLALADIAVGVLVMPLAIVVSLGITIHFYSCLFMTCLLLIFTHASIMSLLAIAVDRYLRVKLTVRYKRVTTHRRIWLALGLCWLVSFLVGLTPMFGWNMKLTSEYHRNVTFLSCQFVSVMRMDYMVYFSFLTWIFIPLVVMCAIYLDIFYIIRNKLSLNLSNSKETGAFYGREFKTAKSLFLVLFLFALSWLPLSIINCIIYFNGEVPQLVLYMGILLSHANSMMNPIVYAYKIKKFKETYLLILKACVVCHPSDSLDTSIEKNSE
Outline: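 Competition for [3H]MRE-3008F20 at CHO hA3 membranes (100 µg protein), 150 min at 4 °C, Tris-HCl with MgCl2 and 1 mM EDTA, pH 7.4. Compound tested at 10 µM; percent displacement reported, n = 3.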

[2] = biological target: T2, Adenosine receptor A1 (Homo sapiens) (UniProt P30542); experiment: Activity at human recombinant adenosine A1 receptor expressed in CHO cells assessed as inhibition of forskolin-stimulated cAMP accumulation in presence of CPA at 0.01 uM relative to control; format: functional, cell-based; parameters: scale not given: the % may be the effect or the level left
T2 sequence (whole entry): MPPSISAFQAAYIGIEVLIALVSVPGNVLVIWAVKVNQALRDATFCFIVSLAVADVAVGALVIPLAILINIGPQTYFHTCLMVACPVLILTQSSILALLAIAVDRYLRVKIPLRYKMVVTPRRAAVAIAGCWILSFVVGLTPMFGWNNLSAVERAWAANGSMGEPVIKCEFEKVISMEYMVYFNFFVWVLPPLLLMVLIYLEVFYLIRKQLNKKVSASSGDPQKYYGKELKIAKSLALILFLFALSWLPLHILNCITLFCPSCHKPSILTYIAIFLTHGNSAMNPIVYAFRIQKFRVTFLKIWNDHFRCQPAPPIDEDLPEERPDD
Outline: (§1)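 CHO cells stably expressing human A1 receptor (about 5 pmol/mg protein), grown 48–72 h in Ham's F12 with FBS and G-418. Cells were washed in HBSS for 6 min at 37 °C, then incubated 6 min at 37 °C in HBSS with adenosine deaminase (0.5 U/ml), 20 µM rolipram, 1 µM forskolin and 0.03 nM CPA, plus compound at 0.01–10 µM. Stopped with 50 mM HCl; cAMP read by acetylation radioimmunoassay. Quadruplicates; averaged over six experiments.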

[3] = biological target: Adenosine A2 receptor (Homo sapiens) (UniProt P29275+P29274); experiment: Displacement of [3H]ZM 241385 from human adenosine A2 receptor expressed in CHO cells at 10 uM; format: cell-based
Outline: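 Competition for [3H]ZM 241385 at CHO hA2A membranes (100 µg protein), 60 min at 4 °C, Tris-HCl with MgCl2, pH 7.4. Nonspecific binding defined with 1 µM ZM241385. Compound tested at 10 µM; percent displacement reported, n = 3.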

[4] = biological target: T2, Adenosine receptor A1 (Homo sapiens); experiment: Activity at human recombinant adenosine A1 receptor expressed in CHO cells assessed as inhibition of forskolin-stimulated cAMP accumulation in presence of CPA at 0.1 uM relative to control; format: functional, cell-based; parameters: scale not given: the % may be the effect or the level left; outline: as §1
[5] = biological target: T2, Adenosine receptor A1 (Homo sapiens); experiment: Displacement of [3H]DPCPX from human adenosine A1 receptor expressed in CHO cells at 10 uM; format: cell-based
Outline: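 Competition for 1 nM [3H]DPCPX at CHO hA1 membranes (100 µg protein), 150 min at 25 °C, Tris-HCl pH 7.4. Nonspecific binding defined with 1 µM DPCPX. Compound tested at 10 µM; percent displacement reported, n = 3.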

[6] = biological target: T2, Adenosine receptor A1 (Homo sapiens); experiment: Activity at human recombinant adenosine A1 receptor expressed in CHO cells assessed as inhibition of forskolin-stimulated cAMP accumulation in presence of CPA at 1 uM relative to control; format: functional, cell-based; parameters: scale not given: the % may be the effect or the level left; outline: as §1
[7] = biological target: T2, Adenosine receptor A1 (Homo sapiens); experiment: Activity at human recombinant adenosine A1 receptor expressed in CHO cells assessed as inhibition of forskolin-stimulated cAMP accumulation in presence of CPA at 10 uM relative to control; format: functional, cell-based; parameters: scale not given: the % may be the effect or the level left; outline: as §1
[8] = biological target: T2, Adenosine receptor A1 (Homo sapiens); experiment: Activity at human recombinant adenosine A1 receptor expressed in CHO cells assessed as inhibition of forskolin-stimulated cAMP accumulation in the presence of CPA relative to control; format: functional, cell-based; parameters: scale not given: the % may be the effect or the level left; outline: as §1
[9] = biological target: T2, Adenosine receptor A1 (Homo sapiens); experiment: Activity at human recombinant adenosine A1 receptor expressed in CHO cells assessed as inhibition of forskolin-stimulated cAMP accumulation in the presence of CPA at 10 uM; format: functional, cell-based; parameters: scale not given: the % may be the effect or the level left; outline: as §1

| SMILES | inhibition [1] | Activity [2] | inhibition [3] | Activity [4] | inhibition [5] | Activity [6] | Activity [7] | Activity [8] | Activity [9] |
| --- | --- | --- | --- | --- | --- | --- | --- | --- | --- |
| Nc1sc2cnccc2c1C(=O)c1cccs1 | 0% | 111% | 0% | 104% | 35% | 107% | 98% | – | – |
| Cc1sc(N)c(C(=O)c2cccc(C(F)(F)F)c2)c1C | – | 97% | 0% | 93% | 0% | 81% | 52% | 48% | – |
| Nc1sc2cnccc2c1C(=O)c1ccccc1 | 0% | 91% | 0% | 89% | 0% | 90% | 100% | – | – |
| Nc1sc2cnccc2c1C(=O)c1ccccc1Cl | 0% | 103% | 0% | 98% | 0% | 97% | 111% | – | – |
| Nc1sc2cnccc2c1C(=O)c1ccc(Cl)c(Cl)c1 | 0% | 113% | 0% | 108% | 0% | 103% | 105% | – | – |
| COc1ccc(C(=O)c2c(N)sc3cnccc23)cc1 | 0% | 95% | 0% | 97% | 0% | 90% | 94% | – | – |
| Nc1sc2cnccc2c1C(=O)c1ccc(Br)cc1 | 0% | 97% | 0% | 89% | 0% | 84% | 104% | – | – |
| Cc1ccc(C(=O)c2c(N)sc3cnccc23)cc1 | 0% | 102% | 0% | 107% | 45% | 107% | 121% | – | – |
| Nc1sc2cnccc2c1C(=O)c1cccc(C(F)(F)F)c1 | 0% | 101% | 0% | 95% | 0% | 82% | 63% | – | 37% |
| Nc1sc2cnccc2c1C(=O)c1cccc2ccccc12 | 0% | 113% | 0% | 112% | 0% | 107% | 66% | – | Active |
| Nc1sc2cnccc2c1C(=O)c1ccc(Cl)cc1 | 0% | 104% | 0% | 102% | 50% | 96% | 114% | – | – |

Reference: ChEMBL document CHEMBL1139691, “Microwave-assisted synthesis of thieno[2,3-c]pyridine derivatives as a new series of allosteric enhancers at the adenosine A(1) receptor” (Bioorg Med Chem Lett, 2006)
